This is a sample that favours compounds with a hit; in the whole collection about 1.4% have one here.
Thrombin inh: thrombin (human) inhibition; alpha-thrombin, Boc-VPR-AMC fluorogenic substrate cleavage; inhibition, % at 5 µM; 0.26% of 220,000 active; AID 1046;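 active means inhibition at or above 40%; inactive means inhibition below 40%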
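System: Human alpha-thrombin protein | Medium: pH 7.5 Tris (50 mM) with NaCl 150 mM, Tween 20 0.05% | Times: Enzyme reaction carried out at room temperature | Detection: AMC fluorescence, 355/460 nm | Evaluation: Percent inhibition scaled between no-compound controls and no-enzyme blanks | Benchmarks: Enzyme without compound as high, wells lacking enzyme as low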
FXIIa inh 1536: factor XIIa (human) inhibition | purified FXIIa, Boc-QGR-AMC fluorogenic substrate, 2 h | inhibition, % at 5 µM | P00748 | 0.3% of 220,000 active; in the data active means inhibition above about 40%
KLK5 inh: kallikrein 5 (human) inhibition. 0.59% of 210,000 active. recombinant hK5, fluorogenic AMC substrate cleavage. AID 873. inhibition, % at 5 µM;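 active means inhibition of 40% or more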
FXIa inh: blocks human coagulation factor XIa protease activity; AID 798; 0.14% of 220,000 active; P03951; purified FXIa, Boc-Glu-Ala-Arg-AMC fluorogenic substrate; inhibition, % at 5 µM;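 active means inhibition of at least 40%; inactive means inhibition below 40%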;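 further: fluorescence of freed AMC excited at 355 nm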
Target sequence (P03951 19-387 limits assumed): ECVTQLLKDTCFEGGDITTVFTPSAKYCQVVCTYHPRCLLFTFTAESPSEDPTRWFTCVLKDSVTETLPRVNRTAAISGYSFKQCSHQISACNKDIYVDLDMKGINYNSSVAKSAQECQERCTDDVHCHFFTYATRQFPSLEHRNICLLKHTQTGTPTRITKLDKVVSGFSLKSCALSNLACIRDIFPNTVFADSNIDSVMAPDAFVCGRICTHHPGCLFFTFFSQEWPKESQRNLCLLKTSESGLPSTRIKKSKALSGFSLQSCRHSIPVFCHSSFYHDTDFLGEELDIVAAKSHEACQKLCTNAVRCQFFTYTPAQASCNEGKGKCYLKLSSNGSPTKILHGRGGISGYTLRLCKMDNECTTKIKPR
Target sequence (P03951 388-625 limits assumed): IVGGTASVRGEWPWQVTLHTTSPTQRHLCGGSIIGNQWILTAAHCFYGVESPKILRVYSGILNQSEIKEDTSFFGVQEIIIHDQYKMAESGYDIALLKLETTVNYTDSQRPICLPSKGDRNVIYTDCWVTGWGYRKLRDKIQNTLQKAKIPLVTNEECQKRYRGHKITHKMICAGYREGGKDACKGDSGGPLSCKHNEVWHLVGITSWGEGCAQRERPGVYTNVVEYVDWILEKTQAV
Rce1 inh: yeast Ras-converting enzyme inhibition. yeast membranes, quenched prenylated peptide cleavage fluorescence. 0.27% of 290,000 active. calls only. Q03530;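 active means fall in fluorescence gain of 50% or more versus controls, with final raw signal at or below 3038400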
CTSL1 counter: blocks F. hepatica cathepsin L1 in PFM18AAP counter-screen; AID 1906; 0.49% of 300,000 active; recombinant F. hepatica cathepsin L1, Z-Leu-Arg-MCA fluorescence; inhibition, % at 5.96 µM;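 active means inhibition above the mean of all tested compounds plus 3 SD, set per screening campaign, cut at about 17% in these data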
Numbers stand for hits; – = inactive; ? = inconclusive; · = no result shown; + = active, no number; ! = not active in a repeat.

SMILES	Thrombin inh	FXIIa inh 1536	KLK5 inh	FXIa inh	Rce1 inh	CTSL1 counter
COc1cccc(NC(=S)N2CCn3c(nc4ccccc43)C2)c1	–	–	–	–	–	–
O=[N+]([O-])C(=C1Nc2ccccc2N1)C(Cl)=C(Cl)Cl	–	–	–	–	–	20
O=[N+]([O-])c1cccc(S(=O)(=O)c2ccc(NCCO)c([N+](=O)[O-])c2)c1	–	–	–	–	–	–
CC(C)c1ccc(NC(=O)C2CCCN(S(=O)(=O)c3cnc[nH]3)C2)cc1 (stereo unspecified)	–	–	62.1	–	–	–
COc1ccc(N2CC(C(=O)N/N=C/c3cc([N+](=O)[O-])ccc3O)CC2=O)cc1 (stereo unspecified)	–	–	–	–	–	–
COc1ccc(C2c3c(ncn(CCN4CCOCC4)c3=N)Oc3ccc4ccccc4c32)cc1 (stereo unspecified)	–	–	–	–	+	–
COc1ccc(/C=C/C(=O)OCC(=O)Nc2ccc(N3CCOCC3)cc2)cc1	–	–	82	–	–	–
NC(CO)(CO)COCc1ccccc1	–	–	–	–	–	–
COc1ccc(NS(=O)(=O)c2ccc(C)cc2)c([N+](=O)[O-])c1	–	–	–	–	–	–
O=C(NCC1CC1)c1cc(-c2ccccc2)nn1CC1CC(c2cccc([N+](=O)[O-])c2)=NO1 (stereo unspecified)	·	·	·	·	+	–
O=C(NNC(=O)c1cccnc1)Nc1ccc([N+](=O)[O-])cc1	–	–	42	–	–	–
COc1ccc(-c2oc3ncnc(NCCCN(C)C)c3c2-c2ccc(OC)cc2)cc1	·	·	·	·	?	–
Cc1ccccc1NC1=C/C(=N\S(=O)(=O)c2cccs2)c2ccccc2C1=O	–	–	–	–	–	94
O=C(COC(=O)c1ccc([N+](=O)[O-])s1)Nc1ccccc1	–	–	–	–	–	74
Fc1ccc(SCCc2ccccn2)cc1	–	40.4!	–	–	–	–
CC(=O)Nc1ccc(C(=O)NCC2(N3CCCCC3)CCCCC2)cc1	·	·	·	·	–	21
CCCCCCCCn1c(=O)c(C(=O)OCC)c(O)c2ccccc21	–	–	–	–	–	–
Cc1ccc(NC2c3ncccc3C(=O)N2c2ccccc2C)cc1C (stereo unspecified)	–	–	47	–	–	–
CN(C)CCCN(C(=O)CCS(=O)(=O)c1ccccc1)c1nc2cc3c(cc2s1)OCO3	·	·	·	·	–	29
CCCN1Cc2cccc(C(=O)NCc3cccs3)c2C1=O	–	–	–	–	–	18
O=C(NC(=S)Nc1ccc(S(=O)(=O)Nc2nccs2)cc1)c1ccccc1	–	–	–	–	–	–
Cc1ccc(CSc2ncnc3c2cnn3-c2ccccc2)cc1	–	–	–	–	–	–
Cc1csc(NC(=O)Cc2c[nH]c3ccccc23)n1	–	40	–	–	–	–
CCOC(=O)c1sc(N(Cc2ccccc2)C(=O)CCl)nc1C	·	·	·	·	–	22.3
O=C(NCCN1CCOCC1)c1c[nH]c2ccc(S(=O)(=O)N3CCOCC3)cc2c1=O	–	–	–	–	–	–
SMILES	Thrombin inh	FXIIa inh 1536	KLK5 inh	FXIa inh	Rce1 inh	CTSL1 counter
CCCCCn1c(=O)c(-c2nc3ccccc3[nH]2)c(O)c2ccccc21	–	–	–	–	+	–
COC(=O)c1sc2nc(N3CCCCC3)c3c(c2c1N)CCCC3	–	–	–	–	–	–
CCOCCCNC(=O)c1cc(=O)n(Cc2cccc(C)c2)c2ccccc12	–	–	–	–	–	–
CC(C)CC(=O)N(Cc1ccc(F)cc1)C1CCS(=O)(=O)C1 (stereo unspecified)	–	–	–	–	–	–
N#Cc1nc(-c2ccco2)oc1N1CCN(C(c2ccccc2)c2ccccc2)CC1	–	–	–	–	+	–
COc1ccccc1NC(=O)c1cc[n+](C)cc1	·	·	·	·	–	–
CCCN1C2CCCC1CC(NC(=O)c1ccccc1Br)C2 (stereo unspecified)	·	·	·	·	–	–
Cc1nn(-c2ccccc2)c2nc(N)c(C(N)=O)cc12	·	·	·	·	+	–
Nc1nnc(-c2ccncc2)s1	–	–	–	–	+	–
CCCCCCCCCC(=O)Nn1cnc2ccccc2c1=O	–	52	70	–	–	–
CC(=O)NNC(=S)NC(=O)c1ccc(C)cc1	–	–	–	–	–	–
COc1cc(OC)c2ccc(=O)oc2c1C(CC(=O)N1CCCC1)c1ccc2c(c1)OCO2 (stereo unspecified)	–	–	–	–	–	–
COc1ccc(NC(=O)CN(C)C(=O)CCCc2nc3ccccc3c(=O)[nH]2)cc1	·	·	·	·	·	–
COCCN1C(=O)/C(=C/c2ccc(Oc3ccc([N+](=O)[O-])cn3)c(OC)c2)SC1=Nc1ccccc1	–	–	–	–	+	–
O=C1Nc2ccccc2C(O)(C(=O)NCc2ccco2)N1c1ccc(Cl)c(Cl)c1 (stereo unspecified)	–	–	–	–	–	66
O=C(CSc1ccccn1)Nc1ccc2c(c1)OCO2	–	–	–	–	·	–
Cc1ccc(NC(=O)C2CCCN(S(=O)(=O)c3c(C)noc3C)C2)c(Br)c1 (stereo unspecified)	·	·	·	·	–	–
CS(=O)(=O)Nc1ccccc1C(=O)NC1CC2CCC1C2 (stereo unspecified)	–	–	–	–	+	–
CN(CC(=O)Nc1ccccc1C(F)(F)F)Cc1c(O)ccc2ccccc12	·	·	·	·	–	–
O=Cc1c(Cl)nc2ccccn2c1=O	–	–	–	–	–	–
CCOc1ccc(NS(=O)(=O)c2ccc(C(=O)N(C)CCc3ccc(OC)c(OC)c3)cc2)cc1	·	·	·	·	–	–
COc1ccc(-c2cn(-c3ccc(C)cc3C)c(=O)[nH]2)cc1OC	–	–	48.5	–	–	–
Cc1c(N2C(=O)/C(=C3/C(=O)N(C)c4ccccc43)SC2=S)c(=O)n(-c2ccccc2)n1C	–	–	–	–	–	–
COc1ccc(/C=N\NS(=O)(=O)c2ccc(Br)cc2)cc1COc1ccccc1[N+](=O)[O-]	–	–	–	–	–	–
COc1cccc(OC(=O)c2cc3ccccc3oc2=O)c1	–	–	–	–	–	–
SMILES	Thrombin inh	FXIIa inh 1536	KLK5 inh	FXIa inh	Rce1 inh	CTSL1 counter
O=[N+]([O-])c1ccc(Nc2ccccc2)nc1	–	–	–	–	–	–
CNC(=S)N(Cc1cc2cc(OC)c(OC)cc2[nH]c1=O)C1CCCC1	–	–	–	–	–	–
CC(OC(=O)c1ccc2c(=O)n3c(nc2c1)CCC3)C(=O)NC1CCCCC1C (stereo unspecified)	·	·	·	·	+	–
Nc1nc(SCn2nnc3ccccc3c2=O)n[nH]1	–	40.0	–	–	–	–
CC(NC(=O)c1ccc(C(C)(C)C)cc1)C(=O)O (stereo unspecified)	–	–	–	–	–	–
Cc1ccc(S(=O)(=O)N(C)CC(=O)Nc2ccccc2)cc1	–	–	53	–	–	–

Compound activity as filed in PubChem.
